These results are taken from ChEMBL document CHEMBL3608218, “Optimization of a Dibenzodiazepine Hit to a Potent and Selective Allosteric PAK1 Inhibitor” (ACS Med Chem Lett, 2015).

The target in data set [1] is T1, Serine/threonine-protein kinase PAK 4 (Homo sapiens, UniProt O96013). The data set can be described thus: Binding affinity to PAK4 (unknown origin) expressed in HEK293 cells after 1 hr by qPCR analysis. The format is cell-based. A general note: Real-time PCR tracks product formation cycle by cycle.
The nature of data set [2]: Aqueous solubility of the compound at pH 6.8. The settings on record: buffer. The format is physicochemical.
In data set [3] the target is T2, Serine/threonine-protein kinase PAK 2 (Homo sapiens, UniProt Q13177). In words: Binding affinity to PAK2 (unknown origin) expressed in HEK293 cells after 1 hr by qPCR analysis. The format is cell-based.
The target in data set [4] is Serine/threonine-protein kinase PAK 3 (Homo sapiens, UniProt O75914). The data set can be described thus: Binding affinity to PAK3 (unknown origin) expressed in HEK293 cells after 1 hr by qPCR analysis. The class given is cell-based.
For data set [5], the target named is T3, Serine/threonine-protein kinase PAK 6 (Homo sapiens, UniProt Q9NQU5). In words: Inhibition of full length human PAK6 assessed as phosphate incorporation onto MBP preincubated for 5 mins followed by Cdc42, MBP, and mixture of ATP and [32P]-gamma-ATP addition measured after 20 mins by scintillation counting analysis.
Data set [6] deals with Serine/threonine-protein kinase PAK 5 (Homo sapiens, UniProt Q9P286). The data set can be described thus: Inhibition of full length PAK5 (unknown origin) expressed in HEK293 cells assessed as phosphate incorporation onto MBP preincubated for 5 mins followed by Cdc42, MBP, and mixture of ATP and [32P]-gamma-ATP addition measured after 20 mins by scintillation counting analysis. The format is cell-based.

Data set [7] deals with T4, Serine/threonine-protein kinase PAK 1 (Homo sapiens, UniProt Q13153). In words: Non-ATP competitive inhibition of full-length human PAK1 assessed as phosphate incorporation onto MBP preincubated for 5 mins followed by Cdc42, MBP, and mixture of ATP and [32P]-gamma-ATP addition measured after 20 mins by scintillation counting analysis.
Data set [8] addresses T1, Serine/threonine-protein kinase PAK 4. In words: Inhibition of PAK4 kinase domain (300 to 591) (unknown origin) assessed as phosphate incorporation onto MBP preincubated for 5 mins followed by Cdc42, MBP, and mixture of ATP and [32P]-gamma-ATP addition measured after 20 mins by scintillation counting analysis.
Data set [9] in a line: Half life in rat liver microsomes. The class given is ADME. Background: Microsomes from liver hold many membrane-bound enzymes, among them those of drug oxidation.
A further data set concerns the target Cytochrome P450 2D6 (Homo sapiens, UniProt P10635). The data set can be described thus: Inhibition of CYP2D6 (unknown origin). The class given is ADME.
Data set [10] can be described thus: Apparent permeability across apical to basolateral side in human Caco2 cells. The class given is ADME, cell-based. The settings on record: Caco-2. Background: Caco-2 cells form a polarised layer with tight junctions and transporters.
For a further data set, the target named is Histamine H1 receptor (Homo sapiens, UniProt P35367). In words: Inhibition of recombinant human histamine H1 receptor.
Another data set has as its target Cytochrome P450 3A4 (Homo sapiens, UniProt P08684). The data set can be described thus: Inhibition of CYP3A4 midazolam site (unknown origin). The class given is ADME.
Data set [11] deals with T2, Serine/threonine-protein kinase PAK 2. As to conditions: SU8686, 0.009 to 20 uM.
For data set [12] the target is unchanged. The settings on record: SU8686, 6 to 20 uM.
Data set [13] is described as follows: Permeability of the compound by PAMPA. The class given is physicochemical. The method, boiled down: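 PAMPA permeability was expressed as a calculated fraction absorbed (cFA).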
Another data set addresses Cytochrome P450 2C9 (Homo sapiens, UniProt P11712). The data set can be described thus: Inhibition of CYP2C9 (unknown origin). The format is ADME.
Data set [14] has as its target T2, Serine/threonine-protein kinase PAK 2. As to conditions: SU8686, 0.21 uM.
Data set [15] in a line: Aqueous solubility of the compound at pH 4. The format is physicochemical. The settings on record: buffer.
For data set [16], the target named is T5, Muscarinic acetylcholine receptor M1 (Homo sapiens, UniProt P11229).
T5 sequence (P11229 whole entry): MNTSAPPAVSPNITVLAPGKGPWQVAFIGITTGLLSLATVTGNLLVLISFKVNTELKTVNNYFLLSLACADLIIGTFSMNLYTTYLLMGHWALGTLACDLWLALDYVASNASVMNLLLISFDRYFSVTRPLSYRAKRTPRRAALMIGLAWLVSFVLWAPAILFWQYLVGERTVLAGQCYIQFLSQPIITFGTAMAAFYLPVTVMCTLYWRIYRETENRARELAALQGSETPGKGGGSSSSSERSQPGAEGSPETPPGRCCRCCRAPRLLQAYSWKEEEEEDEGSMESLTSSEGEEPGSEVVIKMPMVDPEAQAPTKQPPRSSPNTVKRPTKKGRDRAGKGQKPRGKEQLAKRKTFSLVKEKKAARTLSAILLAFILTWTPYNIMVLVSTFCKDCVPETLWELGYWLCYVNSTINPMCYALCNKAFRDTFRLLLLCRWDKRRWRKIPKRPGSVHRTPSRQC
In words: Inhibition of recombinant human muscarinic M1 receptor.

The subject of data set [17] is SU.86.86. In words: Cytotoxicity against human SU8686 cells assessed as growth inhibition at >2 uM after 5 days by CTG assay. The format is functional, cell-based.
The test system of data set [18] is SU.86.86. In words: Cytotoxicity against human SU8686 cells assessed as growth inhibition at 0.21 uM after 5 days by CTG assay in presence of PAK2 shRNA. The class given is functional, cell-based.
The target of data set [19] is T4, Serine/threonine-protein kinase PAK 1. The data set can be described thus: Inhibition of wild type dephosphorylated form of PAK1 (249 to 545) (unknown origin) expressed in Escherichia coli using 5-Fluo-Ahx-AKRRRLSSLRA-COOH as substrate preincubated for 60 mins followed by substrate addition measured after 60 mins by Caliper assay.
For data set [20] the target is unchanged. In words: Inhibition of wild type phosphorylated form of PAK1 (249 to 545) (unknown origin) expressed in Escherichia coli using 5-Fluo-Ahx-AKRRRLSSLRA-COOH as substrate preincubated for 60 mins followed by substrate addition measured after 60 mins by Caliper assay.
The target of data set [21] is T3, Serine/threonine-protein kinase PAK 6. In words: Binding affinity to PAK6 (unknown origin) expressed in HEK293 cells after 1 hr by qPCR analysis. The format is cell-based.
Data set [22] concerns the target T4, Serine/threonine-protein kinase PAK 1. The data set can be described thus: Binding affinity to PAK1 (unknown origin) expressed in HEK293 cells after 1 hr by qPCR analysis. The class given is cell-based.

Converted amounts (≈) assume the structure as drawn. The source made the active and inactive calls. The rule behind the calls is not given here.

T1 sequence (O96013 whole entry): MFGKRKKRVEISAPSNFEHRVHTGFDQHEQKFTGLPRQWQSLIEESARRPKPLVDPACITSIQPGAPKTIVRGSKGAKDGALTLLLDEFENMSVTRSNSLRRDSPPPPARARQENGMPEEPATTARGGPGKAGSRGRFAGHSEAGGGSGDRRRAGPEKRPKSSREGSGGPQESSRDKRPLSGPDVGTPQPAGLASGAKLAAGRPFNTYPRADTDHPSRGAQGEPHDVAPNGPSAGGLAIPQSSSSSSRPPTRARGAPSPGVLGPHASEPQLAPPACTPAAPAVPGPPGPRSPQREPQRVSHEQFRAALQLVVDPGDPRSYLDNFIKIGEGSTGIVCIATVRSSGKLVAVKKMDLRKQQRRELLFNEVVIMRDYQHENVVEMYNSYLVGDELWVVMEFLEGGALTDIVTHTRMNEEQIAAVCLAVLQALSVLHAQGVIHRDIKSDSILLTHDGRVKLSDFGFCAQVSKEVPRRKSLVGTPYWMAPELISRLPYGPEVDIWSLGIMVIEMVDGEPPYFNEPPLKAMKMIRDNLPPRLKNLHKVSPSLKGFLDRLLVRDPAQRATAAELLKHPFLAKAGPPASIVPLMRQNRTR
Sequence of Serine/threonine-protein kinase PAK 3 (O75914 whole entry): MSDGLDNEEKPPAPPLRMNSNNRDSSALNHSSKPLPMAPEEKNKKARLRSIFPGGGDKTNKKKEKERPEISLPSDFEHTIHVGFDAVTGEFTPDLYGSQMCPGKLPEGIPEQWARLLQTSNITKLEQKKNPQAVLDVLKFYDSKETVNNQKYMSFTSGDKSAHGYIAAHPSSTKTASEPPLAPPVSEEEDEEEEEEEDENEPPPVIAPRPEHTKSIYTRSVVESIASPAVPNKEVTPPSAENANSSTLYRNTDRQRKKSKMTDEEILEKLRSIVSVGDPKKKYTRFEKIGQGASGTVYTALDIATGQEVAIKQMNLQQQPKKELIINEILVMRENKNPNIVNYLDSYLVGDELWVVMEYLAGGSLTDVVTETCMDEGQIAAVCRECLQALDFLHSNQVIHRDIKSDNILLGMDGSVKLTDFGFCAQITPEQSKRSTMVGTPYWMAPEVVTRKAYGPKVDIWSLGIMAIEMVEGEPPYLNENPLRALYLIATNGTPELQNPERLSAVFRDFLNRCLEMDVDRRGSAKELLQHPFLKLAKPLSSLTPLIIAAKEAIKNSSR
T2 sequence (Q13177 whole entry): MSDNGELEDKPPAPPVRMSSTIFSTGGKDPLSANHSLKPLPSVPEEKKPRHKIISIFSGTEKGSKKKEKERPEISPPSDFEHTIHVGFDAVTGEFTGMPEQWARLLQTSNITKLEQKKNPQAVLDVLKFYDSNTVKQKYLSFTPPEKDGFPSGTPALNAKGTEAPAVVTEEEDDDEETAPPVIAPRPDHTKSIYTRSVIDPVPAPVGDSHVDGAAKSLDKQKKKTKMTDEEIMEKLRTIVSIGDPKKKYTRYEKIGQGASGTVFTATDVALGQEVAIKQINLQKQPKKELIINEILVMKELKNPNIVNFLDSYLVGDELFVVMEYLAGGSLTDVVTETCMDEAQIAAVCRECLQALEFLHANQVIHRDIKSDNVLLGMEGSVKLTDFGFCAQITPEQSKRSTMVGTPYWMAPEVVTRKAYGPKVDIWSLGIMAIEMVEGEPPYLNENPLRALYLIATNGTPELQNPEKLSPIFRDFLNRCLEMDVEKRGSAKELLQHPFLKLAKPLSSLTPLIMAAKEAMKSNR
T4 sequence (Q13153 whole entry, the tested form may be a part): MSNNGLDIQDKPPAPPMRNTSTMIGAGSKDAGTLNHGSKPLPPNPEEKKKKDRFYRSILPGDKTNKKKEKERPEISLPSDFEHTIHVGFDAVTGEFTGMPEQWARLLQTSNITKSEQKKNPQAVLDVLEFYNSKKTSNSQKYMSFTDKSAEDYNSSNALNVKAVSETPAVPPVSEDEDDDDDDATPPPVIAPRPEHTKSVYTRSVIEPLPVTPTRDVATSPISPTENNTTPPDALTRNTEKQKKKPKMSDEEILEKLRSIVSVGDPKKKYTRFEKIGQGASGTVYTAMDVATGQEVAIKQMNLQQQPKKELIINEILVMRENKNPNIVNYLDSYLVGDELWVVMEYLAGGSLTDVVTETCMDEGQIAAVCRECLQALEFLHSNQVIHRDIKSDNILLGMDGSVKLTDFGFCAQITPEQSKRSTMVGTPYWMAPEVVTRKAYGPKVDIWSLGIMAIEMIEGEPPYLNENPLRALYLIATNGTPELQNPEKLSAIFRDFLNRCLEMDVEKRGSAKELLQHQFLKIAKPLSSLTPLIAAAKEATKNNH
T3 sequence (Q9NQU5 whole entry): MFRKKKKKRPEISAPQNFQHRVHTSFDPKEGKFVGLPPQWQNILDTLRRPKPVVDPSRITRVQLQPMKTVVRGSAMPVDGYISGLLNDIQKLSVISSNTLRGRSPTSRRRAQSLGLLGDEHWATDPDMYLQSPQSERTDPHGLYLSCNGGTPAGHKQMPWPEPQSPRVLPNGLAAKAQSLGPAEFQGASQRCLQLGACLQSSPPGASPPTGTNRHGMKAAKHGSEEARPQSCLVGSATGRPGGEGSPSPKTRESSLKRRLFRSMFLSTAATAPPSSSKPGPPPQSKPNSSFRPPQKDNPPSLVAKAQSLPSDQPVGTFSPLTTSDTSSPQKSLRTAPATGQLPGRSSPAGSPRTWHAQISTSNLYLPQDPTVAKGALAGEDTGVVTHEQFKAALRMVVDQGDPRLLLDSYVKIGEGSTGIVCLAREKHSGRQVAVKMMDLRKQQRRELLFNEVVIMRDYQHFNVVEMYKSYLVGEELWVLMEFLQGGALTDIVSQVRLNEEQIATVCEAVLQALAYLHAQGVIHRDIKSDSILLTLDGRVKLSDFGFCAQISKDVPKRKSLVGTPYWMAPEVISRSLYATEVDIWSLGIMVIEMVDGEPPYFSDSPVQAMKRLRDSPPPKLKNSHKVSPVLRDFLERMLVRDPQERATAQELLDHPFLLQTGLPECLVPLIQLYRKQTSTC
Sequence of Histamine H1 receptor (P35367 whole entry): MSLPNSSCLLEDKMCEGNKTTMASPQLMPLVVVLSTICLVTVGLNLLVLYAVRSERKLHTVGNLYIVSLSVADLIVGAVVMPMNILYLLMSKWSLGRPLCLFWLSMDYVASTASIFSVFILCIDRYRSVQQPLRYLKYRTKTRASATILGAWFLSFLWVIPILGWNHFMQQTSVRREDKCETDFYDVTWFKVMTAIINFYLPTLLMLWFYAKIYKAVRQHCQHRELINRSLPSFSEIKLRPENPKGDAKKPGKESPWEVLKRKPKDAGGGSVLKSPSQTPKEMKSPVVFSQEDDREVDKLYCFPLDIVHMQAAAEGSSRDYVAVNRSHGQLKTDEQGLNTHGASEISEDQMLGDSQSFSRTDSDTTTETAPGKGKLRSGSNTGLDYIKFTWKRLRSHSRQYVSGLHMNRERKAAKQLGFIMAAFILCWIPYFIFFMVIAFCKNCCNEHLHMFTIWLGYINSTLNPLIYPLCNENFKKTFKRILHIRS
Sequence of Serine/threonine-protein kinase PAK 5 (Q9P286 whole entry): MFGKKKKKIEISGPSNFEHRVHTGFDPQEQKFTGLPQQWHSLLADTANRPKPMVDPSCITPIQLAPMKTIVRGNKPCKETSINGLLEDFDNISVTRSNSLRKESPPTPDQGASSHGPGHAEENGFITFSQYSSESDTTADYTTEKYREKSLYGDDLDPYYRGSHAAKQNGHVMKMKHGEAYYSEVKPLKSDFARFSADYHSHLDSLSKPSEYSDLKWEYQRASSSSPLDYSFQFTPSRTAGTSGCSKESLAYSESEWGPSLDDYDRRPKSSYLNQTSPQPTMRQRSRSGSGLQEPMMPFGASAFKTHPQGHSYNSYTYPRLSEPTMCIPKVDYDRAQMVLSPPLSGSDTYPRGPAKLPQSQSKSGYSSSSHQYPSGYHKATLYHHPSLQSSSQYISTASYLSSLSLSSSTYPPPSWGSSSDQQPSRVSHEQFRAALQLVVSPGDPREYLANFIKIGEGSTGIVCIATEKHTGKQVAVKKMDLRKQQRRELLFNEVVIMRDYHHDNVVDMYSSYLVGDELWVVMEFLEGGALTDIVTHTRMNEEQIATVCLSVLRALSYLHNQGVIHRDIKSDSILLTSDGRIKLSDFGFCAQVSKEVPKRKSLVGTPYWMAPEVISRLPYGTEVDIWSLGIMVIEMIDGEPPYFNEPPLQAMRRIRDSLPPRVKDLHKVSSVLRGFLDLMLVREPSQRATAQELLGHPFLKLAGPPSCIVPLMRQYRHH
Sequence of Cytochrome P450 3A4 (P08684 whole entry): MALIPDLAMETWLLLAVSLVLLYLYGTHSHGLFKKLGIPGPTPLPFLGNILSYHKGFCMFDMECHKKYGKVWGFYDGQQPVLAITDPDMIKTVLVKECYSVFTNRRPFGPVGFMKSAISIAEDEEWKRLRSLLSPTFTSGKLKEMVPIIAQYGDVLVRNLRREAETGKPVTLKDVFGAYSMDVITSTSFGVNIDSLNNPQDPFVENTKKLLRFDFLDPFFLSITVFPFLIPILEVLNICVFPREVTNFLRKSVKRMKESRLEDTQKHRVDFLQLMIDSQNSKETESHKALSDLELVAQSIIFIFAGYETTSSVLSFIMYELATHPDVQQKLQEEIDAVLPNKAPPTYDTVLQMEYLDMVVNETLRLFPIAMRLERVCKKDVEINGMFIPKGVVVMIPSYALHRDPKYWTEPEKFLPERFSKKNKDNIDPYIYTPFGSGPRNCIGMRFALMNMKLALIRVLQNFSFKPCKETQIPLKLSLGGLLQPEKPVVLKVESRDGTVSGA

As usually defined, the Kd is the equilibrium constant for the complex coming apart. Low values mean a tighter complex, high ones a looser complex. What is called solubility is how much of the substance goes into solution per volume. Low values mean little dissolved substance, high ones much dissolved substance. On to `CCN1c2ccc(F)cc2N=C(N[C@H]2CCN(C(=O)NC(C)(C)C)C2)c2cc(Cl)ccc21`, for which the Kd was above 40 µM in data set [1], 1.1 µM in data set [3] and above 40 µM in data set [4]. Besides, in data set [2], the solubility is below 4 µM.
For orientation: IC50 means the concentration that inhibits the measured activity by half. On to `Oc1ccc2ccccc2c1SSc1c(O)ccc2ccccc12`, for which the IC50 in [5] is above 10 µM; in data set [6] it was above 10 µM; in data set [7], 2.5 µM; in data set [8], above 10 µM.
Broadly, the half-life is how long it takes for the measured level to halve. A word on the Papp A→B: it is how fast a substance crosses the layer from the apical side. Compound `CC(C)NC(=O)N1CC[C@H](NC2=Nc3cc(F)ccc3N(CC(F)F)c3ccc(Cl)cc32)C1` displayed a half-life in data set [9] of 3.5 min. Further, the INH was above 20 µM on Cytochrome P450 2D6, 13.2 µM at Cytochrome P450 3A4 and 16.7 µM at Cytochrome P450 2C9. Besides, in data set [10], the apparent permeability from apical to basolateral (Papp A→B) was 0.428 ×10⁻⁶ cm/s. The concentration for half-maximal inhibition (IC50) (on Histamine H1 receptor; in [16]) was above 30 µM throughout. For the same compound, the solubility is 55 µM (≈ 26.4 µg/mL) in data set [2] and above 1000 µM in data set [15]. The inhibition entry in data set [11], in [12] and in data set [14] was “Active” throughout. Besides, the permeability result in data set [13] is listed as “permeable”. The compound further came in with a Kd in data set [3] of 0.4 µM. For the same compound, the “growth inhibition (GI)” value in the data set with SU.86.86 [17] and in the data set on SU.86.86 [18] was “Active” in each case.
For the compound `CN1CCN(C2=Nc3cc(F)ccc3Nc3ccc(F)cc32)CC1`, the IC50 at Histamine H1 receptor turned out to be 0.001 µM; in data set [19], 12 µM; in data set [20], 54 µM; in [16], 0.006 µM.
With `CCN1c2ccc(F)cc2N=C(N2CCN(C)CC2)c2cc(Cl)ccc21`, the Kd in data set [1] was above 40 µM; in [21] it was above 40 µM; in [22], 0.34 µM; in [3] it was above 40 µM; in data set [4] it was above 40 µM. Moreover, in data set [19], the IC50 was 0.323 µM.
Turning to `CCN1c2ccc(F)cc2N=C(N[C@H]2CCN(C(=O)OC(C)(C)C)C2)c2cc(Cl)ccc21`, the Kd in [1] was above 40 µM; in [21], above 40 µM; in data set [22], 0.13 µM; in data set [3], above 40 µM; in [4], above 40 µM. The compound further returned an IC50 in data set [19] of 0.19 µM.
